Our source for the MIC values is ChEMBL document CHEMBL4002632, “Development of gallic acid formazans as novel enoyl acyl carrier protein reductase inhibitors for the treatment of tuberculosis” (Bioorg Med Chem Lett, 2017).

Holding throughout (type): functional
For assay [1], the system named is Mycobacterium tuberculosis. As to the kind of experiment: Antimycobacterial activity against isoniazid/rifampicin/kanamycin/streptomycin-resistant Mycobacterium tuberculosis by microplate Alamar Blue assay. In short, it runs like this:
(§1)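 MIC against multidrug-resistant M. tuberculosis strains: HR, HRKS, HRKCpm, HRKSXMfxLev and HRS. Linezolid served as reference.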
Background: The colour change of resazurin is a common sign of viable cells or microbes.

In assay [2] the test system is Mycobacterium tuberculosis. As to the kind of experiment: Antimycobacterial activity against isoniazid/rifampicin/kanamycin/capreomycin-resistant Mycobacterium tuberculosis by microplate Alamar Blue assay. In short, it runs like this:
as §1

Assay [3] has as its system Mycobacterium tuberculosis. As to the kind of experiment: Antimycobacterial activity against isoniazid/rifampicin/kanamycin/streptomycin/ofloxacin/moxifloxacin/levofloxacin-resistant Mycobacterium tuberculosis by microplate Alamar Blue assay. The essentials:
as §1

Assay [4] has as its system Mycobacterium tuberculosis. As to the kind of experiment: Antimycobacterial activity against isoniazid/rifampicin/streptomycin-resistant Mycobacterium tuberculosis by microplate Alamar Blue assay. In short, it runs like this: as §1
For assay [5], the system named is Mycobacterium tuberculosis. As to the kind of experiment: Antimycobacterial activity against isoniazid/rifampicin-resistant Mycobacterium tuberculosis by microplate Alamar Blue assay. In short, it runs like this: as §1

≈ marks a conversion by molar mass, not a printed value. Calls of active or inactive are those of the source. The calls are words filed in the database; no cut-off is given here.

Turning to `COc1ccccc1/N=N/C(=N/NC(=O)c1cc(O)c(O)c(O)c1)c1ccccc1`, the MIC entry in assay [1], in assay [2], in assay [3] and in assay [4] was “inactive” each time. Further, in assay [5], the MIC was 23.9 µM (≈ 9.69 µg/mL).

With `CC(=O)NC[C@H]1CN(c2ccc(N3CCOCC3)c(F)c2)C(=O)O1` [LINEZOLID], the MIC in assay [1] was 2.78 µM (≈ 0.938 µg/mL); in assay [2], 1.86 µM (≈ 0.627 µg/mL); in assay [3], 1.86 µM (≈ 0.627 µg/mL); in assay [4], 3.7 µM (≈ 1.25 µg/mL); in assay [5], 3.7 µM (≈ 1.25 µg/mL).

As to `COc1ccc(/N=N/C(=N/NC(=O)c2cc(O)c(O)c(O)c2)c2ccccc2)cc1`, the MIC is 2.92 µM (≈ 1.19 µg/mL) in assay [1]; 7.62 µM (≈ 3.1 µg/mL) in assay [2]; 10.6 µM (≈ 4.29 µg/mL) in assay [3]; 1.9 µM (≈ 0.772 µg/mL) in assay [4]; 1.9 µM (≈ 0.772 µg/mL) in assay [5].

For the molecule `O=C(N/N=C(/N=N/c1ccc(Cl)cc1Cl)c1ccccc1)c1cc(O)c(O)c(O)c1`, the MIC in assay [1] worked out at 5.16 µM (≈ 2.3 µg/mL); in assay [2] it was 7.43 µM (≈ 3.31 µg/mL); in assay [3], 11.4 µM (≈ 5.09 µg/mL); in assay [4], 1.34 µM (≈ 0.597 µg/mL); in assay [5], 0.33 µM (≈ 0.147 µg/mL).

In the case of `O=C(N/N=C(/N=N/c1ccc(F)cc1)c1ccccc1)c1cc(O)c(O)c(O)c1`, the MIC came to 0.73 µM (≈ 0.288 µg/mL) in assay [1], 1.92 µM (≈ 0.757 µg/mL) in assay [2], 0.96 µM (≈ 0.379 µg/mL) in assay [4] and 0.49 µM (≈ 0.193 µg/mL) in assay [5]. In addition, the MIC result in assay [3] was “inactive”.

For `Cc1ccccc1/N=N/C(=N/NC(=O)c1cc(O)c(O)c(O)c1)c1ccccc1`, the results for the MIC in assay [1], in assay [4] and in assay [5] were 16 µM (≈ 6.25 µg/mL), 5.89 µM (≈ 2.3 µg/mL) and 5.89 µM (≈ 2.3 µg/mL), respectively. Besides, the MIC entry in assay [2] and in assay [3] was “inactive” throughout.

As for `O=C(N/N=C(/N=N/c1ccccc1[N+](=O)[O-])c1ccccc1)c1cc(O)c(O)c(O)c1`, the MIC result in assay [1], in assay [2] and in assay [3] was “inactive” each time. Moreover, the minimal inhibitory concentration (MIC) in assay [4] is 14.8 µM (≈ 6.25 µg/mL); in assay [5] it was 5.46 µM (≈ 2.3 µg/mL).

For `O=C(N/N=C(/N=N/c1ccc([N+](=O)[O-])cc1)c1ccccc1)c1cc(O)c(O)c(O)c1`, the MIC amounted to 22.3 µM (≈ 9.4 µg/mL) in assay [1], 14 µM (≈ 5.9 µg/mL) in assay [2], 5.46 µM (≈ 2.3 µg/mL) in assay [4] and 2.85 µM (≈ 1.2 µg/mL) in assay [5]. The MIC result in assay [3] was “inactive”.

As for `O=C(N/N=C(/N=N/c1ccccc1)c1ccccc1)c1cc(O)c(O)c(O)c1`, the MIC result in assay [1], in assay [2], in assay [3], in assay [4] and in assay [5] was “inactive” in each case.

Consider `O=C(N/N=C(/N=N/c1ccccc1Cl)c1ccccc1)c1cc(O)c(O)c(O)c1`, for which the MIC entry in assay [1], in assay [2] and in assay [3] was “inactive” each time. Further, the MIC in assay [4] stood at 2.95 µM (≈ 1.21 µg/mL); in assay [5], 2.9 µM (≈ 1.19 µg/mL).

The MIC is the lowest concentration that inhibits growth of the organism.
